Results as given in ChEMBL document CHEMBL4680064, “Natural product inspired optimization of a selective TRPV6 calcium channel inhibitor” (RSC Med Chem, 2020).
Active and inactive are the calls of the source. The rule behind the calls is not given here.

Experiments:
T47D [1] = assay: Cytotoxicity against human T47D cells assessed as induction of cell morphological changes at 100 uM by inverted microscopic analysis; type: cell-based
Outline: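 T47D cells, cultured and treated as in the 6-day XTT proliferation assay, were photographed for morphology after exposure at 100 μM and compared with control cultures.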

T47D [2] = assay: Antiproliferative activity against human T47D cells assessed as cell growth inhibition at 0.4 to 100 uM after 6 days by XTT assay; type: cell-based; settings: human, t47d, 144 h, 100 µM; dose 0.4-100 µM, time 6 day
Outline: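 Cells grown in RPMI with 10% FBS, 2 mM L-glutamine, penicillin/streptomycin and 1% non-essential amino acids. Seeded at 5 x 10³ cells/well and left 24 h at 37 °C, then treated at 100 μM to 0.4 μM. Exposure 6 days at 37 °C with fresh treatment medium every 48 h. Doxorubicin 10 μM and DMSO 0.01% served as controls. XTT with 1.25% PMS for 2 h; absorbance at 450 minus 650 nm, as % viable versus DMSO. Curves fitted by four-parameter non-linear regression. Mean ± SEM, n = 3/concentration, ≥3 independent experiments.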

HEK293 = assay: Antiproliferative activity human HEK293 cells expressing human TRPV6 assessed as cell growth inhibition at 0.4 to 100 uM after 6 days by XTT assay; type: cell-based; settings: hek293, 144 h, dose 0.4-100 µM, time 6 day
D(4) dopamine receptor = target: T1, D(4) dopamine receptor (Homo sapiens, UniProt P21917); assay: Inhibition of human dopamine D4.4 receptor at 10 uM
T1 sequence (P21917 whole entry): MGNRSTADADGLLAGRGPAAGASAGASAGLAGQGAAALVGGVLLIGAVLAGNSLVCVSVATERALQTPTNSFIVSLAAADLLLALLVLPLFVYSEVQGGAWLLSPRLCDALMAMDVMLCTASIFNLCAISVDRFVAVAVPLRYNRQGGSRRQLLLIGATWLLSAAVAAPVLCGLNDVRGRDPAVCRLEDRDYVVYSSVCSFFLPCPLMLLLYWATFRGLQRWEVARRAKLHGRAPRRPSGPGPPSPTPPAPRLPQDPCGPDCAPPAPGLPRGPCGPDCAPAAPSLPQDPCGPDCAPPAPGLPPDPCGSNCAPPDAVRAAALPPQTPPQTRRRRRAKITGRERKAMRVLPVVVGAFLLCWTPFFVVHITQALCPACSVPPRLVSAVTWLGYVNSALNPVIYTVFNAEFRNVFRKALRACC

[3] = target: T2, Alpha-1A adrenergic receptor (Homo sapiens, UniProt P35348); assay: Inhibition of human alpha1A adrenergic receptor at 10 uM
T2 sequence (P35348 whole entry): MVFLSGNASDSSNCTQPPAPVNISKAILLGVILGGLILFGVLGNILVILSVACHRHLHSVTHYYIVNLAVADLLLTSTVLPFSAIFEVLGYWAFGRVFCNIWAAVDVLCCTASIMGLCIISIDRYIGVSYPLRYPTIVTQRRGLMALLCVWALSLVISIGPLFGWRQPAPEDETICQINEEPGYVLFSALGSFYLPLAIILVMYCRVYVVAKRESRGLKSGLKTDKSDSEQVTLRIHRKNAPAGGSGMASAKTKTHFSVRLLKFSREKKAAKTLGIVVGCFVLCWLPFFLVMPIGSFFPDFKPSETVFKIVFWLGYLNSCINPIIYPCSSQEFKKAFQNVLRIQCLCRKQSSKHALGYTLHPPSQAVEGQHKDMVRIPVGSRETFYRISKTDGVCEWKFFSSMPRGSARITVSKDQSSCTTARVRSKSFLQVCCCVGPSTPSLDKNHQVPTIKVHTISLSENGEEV

[4] = target: T3, Transient receptor potential cation channel subfamily V member 6 (Homo sapiens) (UniProt Q9H1D0); assay: Inhibition of human TRPV6 expressed in HEK293 cells assessed as reduction in Cd2+ influx at 10 uM preincubated with compound followed by Cdcl2 addition measured for 12 to 30 mins by Leadmium-green and Alexafluor-594 conjugate based confocal microscopic analysis; type: cell-based; settings: time lower […], time upper 30.0 min
T3 sequence (whole entry): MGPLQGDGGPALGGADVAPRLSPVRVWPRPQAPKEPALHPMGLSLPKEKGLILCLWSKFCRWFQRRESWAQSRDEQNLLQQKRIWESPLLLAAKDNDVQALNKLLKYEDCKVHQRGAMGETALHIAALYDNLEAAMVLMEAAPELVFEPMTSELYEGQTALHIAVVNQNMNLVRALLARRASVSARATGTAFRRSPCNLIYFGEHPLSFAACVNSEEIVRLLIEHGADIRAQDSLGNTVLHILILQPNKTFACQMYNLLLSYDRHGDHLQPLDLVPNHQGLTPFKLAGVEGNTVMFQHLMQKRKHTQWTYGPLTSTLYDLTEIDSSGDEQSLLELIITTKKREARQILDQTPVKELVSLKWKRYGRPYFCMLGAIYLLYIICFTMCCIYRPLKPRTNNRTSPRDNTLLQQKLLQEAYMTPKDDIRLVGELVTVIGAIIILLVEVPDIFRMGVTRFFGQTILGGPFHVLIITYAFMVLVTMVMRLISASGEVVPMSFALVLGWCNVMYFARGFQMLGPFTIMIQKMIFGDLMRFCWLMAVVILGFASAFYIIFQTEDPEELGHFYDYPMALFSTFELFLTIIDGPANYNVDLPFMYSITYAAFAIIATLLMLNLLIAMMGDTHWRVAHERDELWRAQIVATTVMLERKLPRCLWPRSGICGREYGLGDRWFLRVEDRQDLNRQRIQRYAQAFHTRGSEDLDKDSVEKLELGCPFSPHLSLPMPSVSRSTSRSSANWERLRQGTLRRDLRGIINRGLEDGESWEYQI
Outline: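 HEK-hTRPV6 cells on poly-D-lysine chambered coverglass, 24 h. Stained 30 min at 37 °C in nominally Ca²⁺-free buffer with Leadmium Green, Hoechst 33258 and WGA-Alexa Fluor 594 at 5, 1 and 5 ng/µL final. Washed, then test compound at 10 µM or DMSO added. CdCl2 at 50 µM final was added at the start of 30 min confocal imaging at 100X. Total fluorescence per channel was plotted over time.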

[5] = target: T4, Muscarinic acetylcholine receptor M1 (Homo sapiens, UniProt P11229); assay: Inhibition of human muscarinic M1 receptor at 10 uM
T4 sequence (P11229 whole entry): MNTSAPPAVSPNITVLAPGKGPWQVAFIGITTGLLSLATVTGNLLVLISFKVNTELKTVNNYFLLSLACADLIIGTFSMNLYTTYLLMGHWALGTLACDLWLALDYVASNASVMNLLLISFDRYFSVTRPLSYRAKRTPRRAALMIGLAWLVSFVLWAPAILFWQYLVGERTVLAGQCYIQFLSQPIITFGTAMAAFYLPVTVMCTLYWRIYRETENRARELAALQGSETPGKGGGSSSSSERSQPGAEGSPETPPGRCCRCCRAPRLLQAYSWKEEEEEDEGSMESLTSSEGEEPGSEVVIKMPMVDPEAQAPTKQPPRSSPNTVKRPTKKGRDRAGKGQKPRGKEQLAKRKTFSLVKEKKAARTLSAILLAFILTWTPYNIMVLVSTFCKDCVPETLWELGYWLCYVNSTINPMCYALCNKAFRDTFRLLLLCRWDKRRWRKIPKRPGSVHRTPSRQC

O=c1ccc(CN2CCN([C@H]3CC[C@@](O)(c4cccc(C(F)(F)F)c4)CC3)CC2)c[nH]1
Activity (T47D [1]): Non-Toxic | Activity (T47D [2]): Non-Toxic | Activity (HEK293): Non-Toxic | inhibition (INH) (D(4) dopamine receptor): Not Active | inhibition (INH) [3]: Not Active | inhibition [4]: Active | inhibition (INH) [5]: Not Active
